Activity calls are given as the source filed them. The calls are words filed in the database; no cut-off is given here.
Experiments:
Mus musculus = assay: Immunostimulatory activity in C57BL/6 mouse assessed as increase in serum IL12 level at 1 mg/kg, sc after 2 hrs by ELISA; format: functional, organism-based; design: dose 1 mg/kg
How it was run: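 Female C57BL/6 mice (n=3) received a single subcutaneous agonist dose of 1 mg/kg. Blood was taken by retro-orbital bleeding 2 h later, and serum IL-12 was measured by sandwich ELISA. Values are the mean of three mice ± SD.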

[1] = target: T1, Toll-like receptor 9 (Homo sapiens) (UniProt Q9NR96); assay: Induction of TLR9-mediated immune stimulation in human PBMC assessed as IL12 production at 2 ug/ml after 24 hrs by luminex multiplex assay (RVb = 0.00 ng/ml)
T1 sequence (whole entry): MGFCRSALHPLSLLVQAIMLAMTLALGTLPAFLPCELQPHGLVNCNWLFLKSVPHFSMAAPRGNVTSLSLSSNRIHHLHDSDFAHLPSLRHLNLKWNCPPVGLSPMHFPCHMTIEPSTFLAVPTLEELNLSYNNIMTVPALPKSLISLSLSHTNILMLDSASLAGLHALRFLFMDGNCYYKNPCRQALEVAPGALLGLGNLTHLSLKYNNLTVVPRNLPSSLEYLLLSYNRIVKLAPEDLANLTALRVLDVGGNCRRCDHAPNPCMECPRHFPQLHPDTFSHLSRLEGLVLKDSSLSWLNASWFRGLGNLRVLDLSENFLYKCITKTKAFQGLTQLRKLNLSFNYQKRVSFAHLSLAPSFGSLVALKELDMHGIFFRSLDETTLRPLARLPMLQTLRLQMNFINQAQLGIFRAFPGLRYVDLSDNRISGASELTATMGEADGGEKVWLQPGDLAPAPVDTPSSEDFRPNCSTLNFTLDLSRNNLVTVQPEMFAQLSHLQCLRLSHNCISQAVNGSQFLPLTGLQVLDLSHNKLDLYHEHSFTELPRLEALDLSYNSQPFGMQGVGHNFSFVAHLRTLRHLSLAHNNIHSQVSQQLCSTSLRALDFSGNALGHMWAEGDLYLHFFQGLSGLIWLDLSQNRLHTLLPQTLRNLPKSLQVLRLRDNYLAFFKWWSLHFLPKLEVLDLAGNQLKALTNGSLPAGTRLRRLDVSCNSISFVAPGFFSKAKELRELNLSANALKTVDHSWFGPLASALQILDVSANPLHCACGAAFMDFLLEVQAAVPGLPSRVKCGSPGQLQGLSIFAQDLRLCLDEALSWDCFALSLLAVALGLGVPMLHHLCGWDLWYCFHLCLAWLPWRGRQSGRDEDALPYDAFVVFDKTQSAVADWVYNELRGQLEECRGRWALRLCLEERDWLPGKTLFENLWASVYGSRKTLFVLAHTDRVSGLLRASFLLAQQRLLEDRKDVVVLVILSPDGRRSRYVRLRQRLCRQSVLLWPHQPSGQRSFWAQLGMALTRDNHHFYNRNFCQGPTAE

[2] = target: T1, Toll-like receptor 9 (Homo sapiens); assay: Induction of TLR9-mediated immune stimulation in human PBMC assessed as IL2R production at 2 ug/ml after 24 hrs by luminex multiplex assay (RVb = 0.02 +/- 0.01 ng/ml)
[3] = target: T1, Toll-like receptor 9 (Homo sapiens); assay: Induction of TLR9-mediated immune stimulation in human PBMC assessed as IL1Ralpha production at 2 ug/ml after 24 hrs by luminex multiplex assay (RVb = 0.12 +/- 0.03 ng/ml)

Activity [1] [ng/mL] | Activity [2] [ng/mL] | Activity [3] [ng/mL] | Structure (SMILES) | Activity (Mus musculus)
0.14 | 0.03 | 8.94 | Cc1cn([C@H]2C[C@H](OCCC(O)CCOP(=O)(S)O[C@H]3C[C@H](n4cc(C)c(=O)[nH]c4=O)O[C@@H]3COP(=O)(S)O[C@H]3[C@@H](O)[C@H](n4ccc(N)nc4=O)O[C@@H]3COP(=O)(S)O[C@H]3C[C@H](n4cc(C)c(=O)[nH]c4=O)O[C@@H]3COP(=O)(S)O[C@H]3C[C@H](n4cc(C)c(=O)[nH]c4=O)O[C@@H]3COP(=O)(S)O[C@H]3C[C@H](n4ccc5c(=O)[nH]c(N)nc54)O[C@@H]3COP(=O)(S)O[C@H]3[C@@H](O)[C@H](n4ccc(N)nc4=O)O[C@@H]3COP(=O)(S)O[C@H]3C[C@H](n4cc(C)c(=O)[nH]c4=O)O[C@@H]3COP(=O)(S)O[C@H]3[C@@H](O)[C@H](n4cnc5c(=O)[nH]c(N)nc54)O[C@@H]3COP(=O)(S)O[C@H]3C[C@H](n4cc(C)c(=O)[nH]c4=O)O[C@@H]3COP(=O)(S)O[C@H]3[C@@H](O)[C@H](n4ccc(N)nc4=O)O[C@@H]3COP(=O)(S)O[C@H]3C[C@H](n4cc(C)c(=O)[nH]c4=O)O[C@@H]3CO)[C@@H](COP(=O)(S)O[C@H]3[C@@H](O)[C@H](n4ccc(N)nc4=O)O[C@@H]3COP(=O)(S)O[C@H]3C[C@H](n4cc(C)c(=O)[nH]c4=O)O[C@@H]3COP(=O)(S)O[C@H]3C[C@H](n4cc(C)c(=O)[nH]c4=O)O[C@@H]3COP(=O)(S)O[C@H]3C[C@H](n4ccc5c(=O)[nH]c(N)nc54)O[C@@H]3COP(=O)(S)O[C@H]3[C@@H](O)[C@H](n4ccc(N)nc4=O)O[C@@H]3COP(=O)(S)O[C@H]3C[C@H](n4cc(C)c(=O)[nH]c4=O)O[C@@H]3COP(=O)(S)O[C@H]3[C@@H](O)[C@H](n4cnc5c(=O)[nH]c(N)nc54)O[C@@H]3COP(=O)(S)O[C@H]3C[C@H](n4cc(C)c(=O)[nH]c4=O)O[C@@H]3COP(=O)(S)O[C@H]3[C@@H](O)[C@H](n4ccc(N)nc4=O)O[C@@H]3COP(=O)(S)O[C@H]3C[C@H](n4cc(C)c(=O)[nH]c4=O)O[C@@H]3CO)O2)c(=O)[nH]c1=O (some centres not stated) | Active
0.12 | 0.11 | 10.7 | Cc1cn([C@H]2C[C@H](OCCOCCOCCOCCOCCOCCOP(=O)(S)O[C@H]3C[C@H](n4cc(C)c(=O)[nH]c4=O)O[C@@H]3COP(=O)(S)O[C@H]3[C@@H](O)[C@H](n4ccc(N)nc4=O)O[C@@H]3COP(=O)(S)O[C@H]3C[C@H](n4cc(C)c(=O)[nH]c4=O)O[C@@H]3COP(=O)(S)O[C@H]3C[C@H](n4cc(C)c(=O)[nH]c4=O)O[C@@H]3COP(=O)(S)O[C@H]3C[C@H](n4ccc5c(=O)[nH]c(N)nc54)O[C@@H]3COP(=O)(S)O[C@H]3[C@@H](O)[C@H](n4ccc(N)nc4=O)O[C@@H]3COP(=O)(S)O[C@H]3C[C@H](n4cc(C)c(=O)[nH]c4=O)O[C@@H]3COP(=O)(S)O[C@H]3[C@@H](O)[C@H](n4cnc5c(=O)[nH]c(N)nc54)O[C@@H]3COP(=O)(S)O[C@H]3C[C@H](n4cc(C)c(=O)[nH]c4=O)O[C@@H]3COP(=O)(S)O[C@H]3[C@@H](O)[C@H](n4ccc(N)nc4=O)O[C@@H]3COP(=O)(S)O[C@H]3C[C@H](n4cc(C)c(=O)[nH]c4=O)O[C@@H]3CO)[C@@H](COP(=O)(S)O[C@H]3[C@@H](O)[C@H](n4ccc(N)nc4=O)O[C@@H]3COP(=O)(S)O[C@H]3C[C@H](n4cc(C)c(=O)[nH]c4=O)O[C@@H]3COP(=O)(S)O[C@H]3C[C@H](n4cc(C)c(=O)[nH]c4=O)O[C@@H]3COP(=O)(S)O[C@H]3C[C@H](n4ccc5c(=O)[nH]c(N)nc54)O[C@@H]3COP(=O)(S)O[C@H]3[C@@H](O)[C@H](n4ccc(N)nc4=O)O[C@@H]3COP(=O)(S)O[C@H]3C[C@H](n4cc(C)c(=O)[nH]c4=O)O[C@@H]3COP(=O)(S)O[C@H]3[C@@H](O)[C@H](n4cnc5c(=O)[nH]c(N)nc54)O[C@@H]3COP(=O)(S)O[C@H]3C[C@H](n4cc(C)c(=O)[nH]c4=O)O[C@@H]3COP(=O)(S)O[C@H]3[C@@H](O)[C@H](n4ccc(N)nc4=O)O[C@@H]3COP(=O)(S)O[C@H]3C[C@H](n4cc(C)c(=O)[nH]c4=O)O[C@@H]3CO)O2)c(=O)[nH]c1=O (some centres not stated) | inactive
0.14 | 0.06 | 13 | Cc1cn([C@H]2C[C@H](OCC(O)COP(=O)(S)O[C@H]3C[C@H](n4cc(C)c(=O)[nH]c4=O)O[C@@H]3COP(=O)(S)O[C@H]3[C@@H](O)[C@H](n4ccc(N)nc4=O)O[C@@H]3COP(=O)(S)O[C@H]3C[C@H](n4cc(C)c(=O)[nH]c4=O)O[C@@H]3COP(=O)(S)O[C@H]3C[C@H](n4cc(C)c(=O)[nH]c4=O)O[C@@H]3COP(=O)(S)O[C@H]3C[C@H](n4ccc5c(=O)[nH]c(N)nc54)O[C@@H]3COP(=O)(S)O[C@H]3[C@@H](O)[C@H](n4ccc(N)nc4=O)O[C@@H]3COP(=O)(S)O[C@H]3C[C@H](n4cc(C)c(=O)[nH]c4=O)O[C@@H]3COP(=O)(S)O[C@H]3[C@@H](O)[C@H](n4cnc5c(=O)[nH]c(N)nc54)O[C@@H]3COP(=O)(S)O[C@H]3C[C@H](n4cc(C)c(=O)[nH]c4=O)O[C@@H]3COP(=O)(S)O[C@H]3[C@@H](O)[C@H](n4ccc(N)nc4=O)O[C@@H]3COP(=O)(S)O[C@H]3C[C@H](n4cc(C)c(=O)[nH]c4=O)O[C@@H]3CO)[C@@H](COP(=O)(S)O[C@H]3[C@@H](O)[C@H](n4ccc(N)nc4=O)O[C@@H]3COP(=O)(S)O[C@H]3C[C@H](n4cc(C)c(=O)[nH]c4=O)O[C@@H]3COP(=O)(S)O[C@H]3C[C@H](n4cc(C)c(=O)[nH]c4=O)O[C@@H]3COP(=O)(S)O[C@H]3C[C@H](n4ccc5c(=O)[nH]c(N)nc54)O[C@@H]3COP(=O)(S)O[C@H]3[C@@H](O)[C@H](n4ccc(N)nc4=O)O[C@@H]3COP(=O)(S)O[C@H]3C[C@H](n4cc(C)c(=O)[nH]c4=O)O[C@@H]3COP(=O)(S)O[C@H]3[C@@H](O)[C@H](n4cnc5c(=O)[nH]c(N)nc54)O[C@@H]3COP(=O)(S)O[C@H]3C[C@H](n4cc(C)c(=O)[nH]c4=O)O[C@@H]3COP(=O)(S)O[C@H]3[C@@H](O)[C@H](n4ccc(N)nc4=O)O[C@@H]3COP(=O)(S)O[C@H]3C[C@H](n4cc(C)c(=O)[nH]c4=O)O[C@@H]3CO)O2)c(=O)[nH]c1=O (some centres not stated) | Active

Source: ChEMBL document CHEMBL1157912, “Impact of nature and length of linker incorporated in agonists on toll-like receptor 9-mediated immune responses” (J Med Chem, 2010)
